NR3A LBD binder: modulates the human NR3A ligand-binding domain; NR3A LBD differential scanning fluorimetry, Tm shift; 0% = protein alone, 100% = glycine-bound protein; 340,000 tested, 2.5% active; Tm shift relative to glycine control, % at 25 µM; AID 1259313;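 active = melting temperature shift of at least 10% of the positive control shift, at one fixed dose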
ZTA counter: ZTA (EBV) inhibition in EBNA-1 counter-screen | P03206 | ZTA-DNA binding, fluorescence polarization | inhibition, % at 11 µM | 320,000 tested, 0.15% active | AID 2234; in the data active = inhibition above about 33%
Target sequence (P03206 whole entry, looked up): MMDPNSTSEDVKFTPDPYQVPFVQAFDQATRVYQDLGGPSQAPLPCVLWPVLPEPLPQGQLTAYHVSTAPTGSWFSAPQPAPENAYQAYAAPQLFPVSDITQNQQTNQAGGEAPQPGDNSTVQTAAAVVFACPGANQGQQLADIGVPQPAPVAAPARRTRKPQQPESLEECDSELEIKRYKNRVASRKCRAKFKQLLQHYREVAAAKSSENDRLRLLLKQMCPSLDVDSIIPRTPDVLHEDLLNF
EBNA-1 inhibitor: blocks EBNA-1 binding to DNA; 300,000 tested, 0.34% active; EBNA-1 DNA binding, fluorescence polarization; inhibition, % at 14.8 µM; AID 1950; in the data active = inhibition above about 28%
HCV NS3 hel inh: blocks Hepatitis C virus NS3 helicase unwinding; NS3 helicase DNA unwinding, Cy5 molecular beacon fluorescence; inhibition, % at 10.9 µM; 290,000 tested, 0.56% active;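 active = inhibition above the mean of all tested compounds plus 3 SD, set per campaign, cut at about 35% in these data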
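Material: hepatitis C virus NS3 helicase domain fragment enzyme; measured by: Cy5 fluorescence, 0 and 60 min reads; control set: DMSO and thioflavine S; incubation: 60 min unwinding reaction at 25 °C after ATP addition; read-out basis: % inhibition from 60/0 min fluorescence ratio, DMSO 0%, thioflavine S 100%; repeats: singlicate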
FID counter: counter-screen for HCV NS3 helicase inhibitors: DNA intercalator displacement; DNA fluorescent intercalator displacement, fluorescence; inhibition, % at 7.9 µM; 290,000 tested, 0.17% active; AID 1845; in the data active = inhibition above about 37%;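 also: higher means more ethidium bromide displaced from hairpin DNA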
FGF22 binding: binders of recombinant human FGF22 by thermal shift; Q9HCT0; SYPRO orange fluorescence; percent of sucrose octasulfate shift, DMSO zero; activity (Tm shift, normalised), % at 9.99 µM; 340,000 tested, 1.5% active; AID 651658;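 active = mean Tm shift, scaled 0 neutral to 100 positive control, at about 1.3% or above, every replicate too, limit read from the data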
Target sequence (Q9HCT0 whole entry, looked up): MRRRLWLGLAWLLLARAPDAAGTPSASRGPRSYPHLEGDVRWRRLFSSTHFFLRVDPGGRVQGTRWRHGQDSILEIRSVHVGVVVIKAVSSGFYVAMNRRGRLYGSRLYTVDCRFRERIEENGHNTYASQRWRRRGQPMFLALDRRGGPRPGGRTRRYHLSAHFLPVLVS
A number is an active result; - = inactive; . = no result shown; ! = not active in a repeat. Shown are actives, neighbours in structure and some others; about 3.6% of the full set was active somewhere.

SMILES	NR3A LBD binder	ZTA counter	EBNA-1 inhibitor	HCV NS3 hel inh	FID counter	FGF22 binding
COc1ccc(NC(=O)CC2C(=O)N(c3ccc(Cl)cc3)C(=S)N2CCc2ccncc2)cc1 (stereo not given)	10	-	-	-	-	-
O=C(COC(=O)c1cccc(S(=O)(=O)N2CCc3ccccc32)c1)NCc1ccco1	-	-	-	-	-	44
COc1cc(CC(=O)N(CC(C)C)C2CCS(=O)(=O)C2)cc(OC)c1OC (stereo not given)	-	.	.	.	.	43
CCOC(=O)C(C)Sc1nc(-c2cccs2)ccc1C#N (stereo not given)	-	-	-	-	-	.
COc1ccc(N2CCOCC2)c(NC(=O)c2ccc(Br)o2)c1	13	-	-	-	-	-
C[C@@H]1CCCCO[C@H](CN(C)S(=O)(=O)c2ccc(F)cc2)[C@@H](C)CN([C@@H](C)CO)C(=O)c2cc(NC(=O)Nc3ccccc3)ccc2O1	.	.	.	.	.	-
Cc1ccc2c(c1)C(=O)CC(c1ccccc1)S2 (stereo not given)	13	.	.	.	.	-
C[C@@H]1CN([C@H](C)CO)C(=O)Cc2cc(NC(=O)Cc3ccccc3)ccc2O[C@@H]1CN(C)Cc1ccc(Oc2ccccc2)cc1	.	.	.	.	.	-
O=C(c1ccco1)N1N=C(c2ccc(Cl)cc2)CC1(O)C(F)(F)F (stereo not given)	-	-	-	-	-	43
COc1ccc(S(=O)(=O)N2CCC3(CC2)CN(C(=O)c2cccnc2)[C@H](CO)c2c3c3ccc(OC)cc3n2C)cc1	.	.	.	.	.	-
C[C@H](CO)N1C[C@H](C)[C@H](CN(C)Cc2ccncc2)Oc2ncc(C#CCC3CCCC3)cc2C1=O	.	.	.	.	.	-
OC[C@@H]1[C@H](c2ccc(C#CC3(O)CCCC3)cc2)[C@H]2CN(Cc3cccnc3)CCCCN12	.	.	.	.	.	-
Oc1[nH]c2ccc(Br)cc2c1N=NC(=S)Nc1ccc(F)cc1	18	-	-	-	-	-
Cc1ccc(S(=O)(=O)Nc2cccc3c2O[C@@H](CN(C)S(=O)(=O)c2cccs2)[C@H](C)CN([C@@H](C)CO)C3=O)cc1	.	.	.	.	.	-
C[C@@H]1CCCCO[C@H](CN(C)S(=O)(=O)c2ccccc2)[C@H](C)CN([C@H](C)CO)C(=O)c2cc(NC(=O)Nc3ccccc3)ccc2O1	.	.	.	.	.	-
O=[N+]([O-])c1[nH]cnc1/C=C/c1ccccc1	22	-	-	-	-	-
O=C(COC(=O)c1ccc([N+](=O)[O-])s1)NC(=O)NCc1ccccc1	-	-	-	-	-	43
CCC(=O)N(C)C[C@@H]1Oc2cc(-c3ccccc3OC)ccc2S(=O)(=O)N([C@@H](C)CO)C[C@@H]1C	.	.	.	.	.	-
CCCNC(=S)N1CCN(C(c2ccccc2)c2ccccc2)CC1	-	-	-	-	-	.
CCNC(=O)C[C@H]1CC[C@H]2[C@@H](COc3ccc(NC(=O)c4ccccc4Cl)cc3C(=O)N2C)O1	.	.	.	.	.	-
Cc1nn(C)c(Cl)c1CN1CCCC(CO)(Cc2cccc(Cl)c2)C1 (stereo not given)	-	-	-	-	-	.
Oc1ccc(N=Nc2ccc(Br)cc2)c(O)c1	-	-	-	-	-	-
COc1ccc(-n2nc(C(N)=O)c(O)cc2=O)cc1	-	-	-	-	-	-
O=C(C[C@@H]1C[C@@H]2c3cc(NC(=O)C4CCC4)ccc3O[C@@H]2[C@@H](CO)O1)NCc1cccnc1	.	.	.	.	.	-
CC(C)(c1ccccc1)c1ccc(OCC2CO2)cc1 (stereo not given)	-	-	-	-	-	-
SMILES	NR3A LBD binder	ZTA counter	EBNA-1 inhibitor	HCV NS3 hel inh	FID counter	FGF22 binding
O=C(CSc1nccc(=O)[nH]1)NC1CCCc2ccccc21 (stereo not given)	-	-	-	-	-	-
O=C(N[C@@H]1CC[C@H](CCn2cc(C3(O)CCCC3)nn2)O[C@@H]1CO)C1CCCC1	.	.	.	.	.	-
CC(C)(CO)CNC(=O)CCc1nnc(CCCc2ccccc2)o1	-	-	-	-	-	43.4
O=C(Nc1cccc(S(=O)(=O)Nc2ccccc2F)c1)c1ccco1	-	.	.	.	.	-
Cc1ccc(C(=O)OCc2c(C)noc2C)cc1NC(=O)c1ccco1	-	-	-	-	-	44
CNc1nc2c3ccccc3n(C(C)=O)c2s1	18.2	-	-	-	-	.
C#CCOCCOCCOCCNc1nc(N2CCN(C(=O)C(Cc3cc4ccccc4[nH]3)n3cc(C(N)C(C)CC)nn3)CC2)nc(N2CCN(C(=O)C(Cc3cc4ccccc4[nH]3)n3cc(C(N)C(C)CC)nn3)CC2)n1 (stereo not given)	-	-	-	-	38	.
O=C(Nc1ccccc1)Nc1ccc(Nc2ccccc2)cc1	29	-	-	.	.	-
O=C(Nc1ccc2ccccc2c1)c1cn(-c2ccccc2)nc1-c1cccs1	25	-	-	-	-	.
Cc1c(CC(=O)O)c(=O)oc2c(C)c(OCc3ccc(F)cc3F)ccc12	-	-	-	-	-	-
C[C@@H]1CCCCO[C@@H](CN(C)C(=O)Cc2ccccc2)[C@H](C)CN([C@@H](C)CO)C(=O)c2cc(NC(=O)c3ccncc3)ccc2O1	.	.	.	.	.	-
CC(=O)Nc1ccc(NC(=O)C(C)OC(=O)c2ccc(S(=O)(=O)N3CCCCC3)cc2)cc1 (stereo not given)	-	.	.	.	.	-
CC12CCC3c4ccccc4CCC3(CO1)C2 (stereo not given)	.	.	.	.	.	43
NS(=O)(=O)c1ccc(NC(=O)C(Sc2ccccc2)c2ccccc2)cc1 (stereo not given)	-	-	-	-	-	1.4
Cc1csc(N(C(=O)c2cccc(S(=O)(=O)N(C)C)c2)c2ccccc2)n1	12	-	-	-	-	-
COc1cc(NC(=O)COc2ccc(Cl)cc2)ccc1-c1cc2ccccc2oc1=O	10	-	-	-	-	-
CCN(CC)Cc1oc(CO)cc(=O)c1O	-	-	-	-	-	43.1
c1ccc(-c2cc(-c3ccncc3)nc3ccc4ccccc4c23)cc1	21.6	-	-	-	-	-
Cc1ccc(C(=O)OCC(=O)NCc2ccco2)cc1	10	-	-	-	-	.
Cc1nc2c(N=Nc3ccccc3F)c(N)nn2c(N)c1C#N	15	-	-	-	-	-
Clc1ccc2c(N/N=C/c3ccc(Br)cc3)ccnc2c1	33	-	-	-	-	-
CC(C)(C)c1ccc(OCC(=O)N2CCCCCC2)c(Br)c1	-	-	-	-	-	-
COc1ccc(CN2CCC(n3nccc3NC(=O)C3CC3)CC2)cc1O	14	-	-	-	-	-
C[C@@H]1CN([C@@H](C)CO)C(=O)c2cc(NC(=O)c3ccccc3)ccc2O[C@@H](C)CCCCO[C@@H]1CN(C)C(=O)C1CCCCC1	.	.	.	.	.	-
O=C(NCC1CCCO1)C(c1ccc(F)cc1)N(Cc1ccc2c(c1)OCO2)C(=O)c1ccc(CN2CCOCC2)o1 (stereo not given)	-	-	-	-	-	43
SMILES	NR3A LBD binder	ZTA counter	EBNA-1 inhibitor	HCV NS3 hel inh	FID counter	FGF22 binding
COc1ccc(-c2cc(C(F)F)n3ncc(C(=O)Nc4c(C)n(C)n(-c5ccccc5)c4=O)c3n2)cc1	-	-	-	-	-	-
[O-][N+](=Cc1ccccc1)CC1(O)CCCCC1	.	.	.	.	.	43.3
CCN(CC)CCNC(=O)c1ccc(Cl)c(S(=O)(=O)Nc2ccc(Cl)cc2)c1	21!	-	-	-	-	-
Cc1ccc(NC(=O)c2cc(-c3ccco3)nc3ccccc23)cc1S(=O)(=O)N1CCOCC1	-	-	-	-	-	-
Cc1cccc(NC(=S)NNC(=O)c2ccc(O)cc2O)c1C	-	-	-	-	-	2.3
O=C(c1ccc(SCc2ccco2)c([N+](=O)[O-])c1)N1CCOCC1	-	-	-	-	-	-
